Data set [1] can be described thus: Antiproliferative activity against human LoVo/DX cells assessed as reduction in cell viability after 72 hrs by SRB assay. It counts as functional, cell-based. An outline of the steps: (§1)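 Human colon adenocarcinoma LoVo cells and their doxorubicin-resistant subline LoVo/DX. Growth was read by sulforhodamine B (SRB) staining. IC50 values are means ± SD from at least three experiments, each in triplicate.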

A further data set has as its system BALB/3T3. As to the kind of experiment: Cytotoxicity against mouse BALB/3T3 cells after 72 hrs by SRB assay. The settings on record: BALB/3T3, 72 h. It counts as cell-based. In general terms: In SRB staining, fixed cells bind dye roughly in proportion to their protein.
In data set [2] the test system is LoVo. The experiment in a line: Selectivity index, ratio of IC50 for human LoVo/DX cells to IC50 for human LoVo cells. It counts as functional.
Data set [3] concerns LoVo. The experiment in a line: Antiproliferative activity against human LoVo cells assessed as reduction in cell viability after 72 hrs by SRB assay. It counts as functional, cell-based. An outline of the steps: as §1
Data set [4] is described as follows: Potency index, ratio of IC50 for doxorubicin to IC50 for test compound against human LoVo/DX cells assessed as reduction in cell viability after 72 hrs by SRB assay. It counts as functional.
For a further data set, the target named is Histone deacetylase. The experiment in a line: Inhibition of HDAC in human LoVo/DX cells using Boc-Lys(Ac)-AMC as substrate assessed as release of AMC pre-incubated for 15 mins followed by substrate addition measured after 3 hrs by indirect spectrofluorometric assay. It counts as cell-based. An outline of the steps: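 Crude enzyme was LoVo/DX cell lysate. HDAC activity was read by an indirect spectrofluorometric assay, and IC50 was determined on the lysate.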

Data set [5] in a line: Selectivity index, ratio of IC50 for mouse BALB/3T3 cells to IC50 for human LoVo/DX cells. It counts as functional.
Data set [6] relates to Mus musculus. As to the kind of experiment: Toxicity in Balb/c mouse assessed as changes in body weight at 900 umol/kg. The note with it: in vivo. It counts as organism-based. An outline of the steps: (§2)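 Preliminary in vivo toxicity study in Balb/c mice given high doses (900 µmol/kg b.w.). Toxicity was judged from body weight changes, blood morphology and blood biochemical analysis.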

Data set [7] deals with Mus musculus. As to the kind of experiment: Toxicity in Balb/c mouse assessed as changes in blood morphology at 900 umol/kg. It counts as organism-based. The note with it: in vivo. An outline of the steps:
as §2

In data set [8] the test system is Mus musculus. The experiment in a line: Toxicity in Balb/c mouse assessed as changes in blood biochemical parameters at 900 umol/kg. The note with it: in vivo. It counts as organism-based. An outline of the steps: as §2
For data set [9], the system named is LoVo. The experiment in a line: Selectivity index, ratio of IC50 for mouse BALB/3T3 cells to IC50 for human LoVo cells. It counts as functional.
Setting [10] is: Homo sapiens, LoVo, 72 h, read-out: IC50.

Bounds are passed on as bounds.

By IC50 is commonly meant the concentration at which inhibition is half-maximal. In the case of `COc1cccc2c1C(=O)c1c(O)c3c(c(O)c1C2=O)C[C@@](O)(C(=O)CO)C[C@@H]3O[C@H]1C[C@H](N)[C@H](O)[C@H](C)O1` [DOXORUBICIN], the results for the IC50 (in data set [1]; with BALB/3T3) were 7.2 µM and 0.11 µM, respectively. In addition, the “Ratio IC50” value with LoVo [2] amounted to 48.

For `S=C=NCCCN=C=S`, the IC50 in the data set on LoVo [3] (setting [10]) is 1.84 µM; in [1], 2.44 µM.

In the case of `S=C=Nc1cccc(N=C=S)c1`, the values for the IC50 (in the data set on LoVo [3] (setting [10]); in data set [1]) were 46.4 µM and 55.7 µM, respectively.

In the case of `S=C=NCCCCN=C=S`, the IC50 in the data set on LoVo [3] (setting [10]) was found to be 1.88 µM; in data set [1] it was 2.35 µM. Besides, the “Ratio IC50” value in data set [4] amounted to 3.

For the molecule `CCCN=C=S` [PROPYL ISOTHIOCYANATE], the 50% inhibitory concentration (IC50) came out at 181 µM in the data set with LoVo [3] (setting [10]) and 177 µM in data set [1].

Regarding `CCCCNC(=S)SC[C@H](NC(C)=O)C(=O)O`, the IC50 stood at 130 µM in the data set on LoVo [3] (setting [10]), 134 µM in [1], 3460 µM on Histone deacetylase and 206 µM in the data set on BALB/3T3.

On to `CCCNC(=S)SC[C@H](NC(C)=O)C(=O)O`, for which the IC50 was 151 µM in the data set on LoVo [3] (setting [10]), 112 µM in data set [1] and 224 µM in the data set on BALB/3T3.

As for `CCCCCNC(=S)SC[C@H](NC(C)=O)C(=O)O`, the IC50 in the data set on LoVo [3] (setting [10]) came to 36.6 µM; in data set [1], 42.8 µM; at Histone deacetylase, 3200 µM; with BALB/3T3, 48.5 µM.

In the case of `CC(=O)N[C@@H](CSC(=S)NCC1CCCC(CNC(=S)SC[C@H](NC(C)=O)C(=O)O)C1)C(=O)O` (some centres not stated), the IC50 in the data set on LoVo [3] (setting [10]) turned out to be 11.7 µM; in [1], 12.8 µM; at Histone deacetylase, 2680 µM; with BALB/3T3 it was 5.88 µM. Besides, in data set [5], the Ratio IC50 came out at 0.5.

`CC(=O)N[C@@H](CSC(=S)Nc1cccc(NC(=S)SC[C@H](NC(C)=O)C(=O)O)c1)C(=O)O`: the IC50 in the data set on LoVo [3] (setting [10]) is over 25 µM; in [1], over 25 µM; at Histone deacetylase it was 970 µM; with BALB/3T3 it was over 100 µM.

`CC(=O)N[C@@H](CSC(=S)NCCCCNC(=S)SC[C@H](NC(C)=O)C(=O)O)C(=O)O`: the IC50 stood at 2.02 µM with LoVo [3] (setting [10]), 4.84 µM in data set [1], 2330 µM on Histone deacetylase and 5.54 µM in the data set on BALB/3T3. Further, the Activity entry in the data set with Mus musculus [6], in the data set on Mus musculus [7] and with Mus musculus [8] was “Non-toxic” each time.

Take `S=C=Nc1ccc(N=C=S)cc1` [BITOSCANATE]: the IC50 was 9.41 µM in the data set with LoVo [3] (setting [10]) and 11.6 µM in [1].

Turning to `CC(=O)N[C@@H](CSC(=S)N[C@H]1CC[C@H](NC(=S)SC[C@H](NC(C)=O)C(=O)O)CC1)C(=O)O`, the IC50 in the data set on LoVo [3] (setting [10]) was 5.21 µM; in data set [1] it was 3.45 µM; at Histone deacetylase, 3740 µM; with BALB/3T3 it was 7.27 µM.

With `COc1ccc(CN=C=S)cc1`, the IC50 in the data set on LoVo [3] (setting [10]) worked out at 3.7 µM; in data set [1], 3.9 µM.

`CC(=O)N[C@@H](CSC(=S)Nc1ccc(NC(=S)SC[C@H](NC(C)=O)C(=O)O)cc1)C(=O)O`: the IC50 with LoVo [3] (setting [10]) worked out at 23.5 µM; in data set [1] it was 19.4 µM; on Histone deacetylase, 290 µM; in the data set with BALB/3T3 it was 79.5 µM. Further, the “Ratio IC50” value (with LoVo [9]; in [5]) was 3 in each case.

For the molecule `COc1ccc(CNC(=S)SC[C@H](NC(C)=O)C(=O)O)cc1`, the IC50 with LoVo [3] (setting [10]) stood at 3.7 µM; in data set [1] it was 4.2 µM; on Histone deacetylase it was 2940 µM; in the data set on BALB/3T3, 6.9 µM.

As for `CC(=O)N[C@@H](CS)C(=O)O` [ACETYLCYSTEINE], the 50% inhibitory concentration (IC50) at Histone deacetylase came out at 3160 µM.

As to `CC(=O)N[C@@H](CSC(=S)NCCCOCCOCCOCCCNC(=S)SC[C@H](NC(C)=O)C(=O)O)C(=O)O`, the IC50 in the data set with LoVo [3] (setting [10]) came to 2.59 µM; in [1], 7.93 µM; on Histone deacetylase it was 4260 µM; in the data set on BALB/3T3, 7.15 µM.

Regarding `S=C=NCCc1ccccc1` [PHENETHYLISOTHIOCYANATE], in data set [1], the half-maximal inhibitory concentration (IC50) came to 9.8 µM.

On to `CC(=O)N[C@@H](CSC(=S)NCCCNC(=S)SC[C@H](NC(C)=O)C(=O)O)C(=O)O`, for which the IC50 in the data set on LoVo [3] (setting [10]) was determined as 4.22 µM; in data set [1], 9.55 µM; on Histone deacetylase it was 5960 µM; with BALB/3T3, 8.65 µM.

Take `S=C=NCc1ccccc1` [BENZYL ISOTHIOCYANATE]: the IC50 was 14.5 µM in the data set with LoVo [3] (setting [10]) and 19.8 µM in [1].

Consider `CCCCCN=C=S` [1-ISOTHIOCYANATOPENTANE], for which the IC50 in the data set with LoVo [3] (setting [10]) came out at 88.3 µM; in data set [1], 75.2 µM.

Consider `CCCCN=C=S` [BUTYL ISOTHIOCYANATE], for which the values for the IC50 (with LoVo [3] (setting [10]); in [1]) were 296 µM and 265 µM, respectively.

`Cc1ccc(N=C=S)cc1N=C=S`: the figures for the concentration for half-maximal inhibition (IC50) (with LoVo [3] (setting [10]); in data set [1]) were 35.2 µM and 47.3 µM, respectively.

For the molecule `CC(=O)N[C@@H](CSC(=S)Nc1ccc(C)c(NC(=S)SC[C@H](NC(C)=O)C(=O)O)c1)C(=O)O`, the IC50 was determined as 20.5 µM in the data set with LoVo [3] (setting [10]), 22.4 µM in data set [1], 450 µM at Histone deacetylase and 54.7 µM in the data set on BALB/3T3. Also, the “Ratio IC50” value (with LoVo [9]; in [5]) was 3 in each case.

With `CC(=O)N[C@@H](CSC(=S)NCc1ccccc1)C(=O)O`, the IC50 in the data set on LoVo [3] (setting [10]) is 11.7 µM; in [1], 16.8 µM; at Histone deacetylase, 3440 µM; in the data set on BALB/3T3, 23.4 µM.

Regarding `CC(=O)N[C@@H](CSC(=S)NCCOCCOCCNC(=S)SC[C@H](NC(C)=O)C(=O)O)C(=O)O`, the IC50 turned out to be 4.62 µM with LoVo [3] (setting [10]), 14.2 µM in [1], 4370 µM at Histone deacetylase and 6.87 µM in the data set with BALB/3T3. Also, the Ratio IC50 in [5] came to 0.5.

On to `CC(=O)N[C@@H](CSC(=S)NCCCC(C)CNC(=S)SC[C@H](NC(C)=O)C(=O)O)C(=O)O` (some centres not stated), for which the IC50 was 7.15 µM in the data set with LoVo [3] (setting [10]), 6.6 µM in data set [1], 2190 µM on Histone deacetylase and 7.99 µM in the data set with BALB/3T3.

For the molecule `CC(=O)N[C@@H](CSC(=S)NCCc1ccccc1)C(=O)O`, the IC50 in the data set on LoVo [3] (setting [10]) stood at 12.7 µM; in [1], 7.7 µM; on Histone deacetylase, 3450 µM; in the data set on BALB/3T3 it was 25.3 µM.

Regarding `CC(=O)N[C@@H](CSC(=S)NC1CCCCC1NC(=S)SC[C@H](NC(C)=O)C(=O)O)C(=O)O` (some centres not stated), the IC50 entry is “Not Active” in the data set on LoVo [3] (lovo), 473 µM in data set [1], 1660 µM at Histone deacetylase and 75.2 µM in the data set on BALB/3T3.

(Values after ChEMBL document CHEMBL3751671, “Synthesis and biological activity of diisothiocyanate-derived mercapturic acids” (Bioorg Med Chem Lett, 2016).)
